Results gathered from unrelated publications.
Lines come from different studies, so protocols differ.
Target: Interleukin-1 receptor-associated kinase 1 (IRAK1, Homo sapiens, UniProt P51617)

SMILES | effect on | mode | method | concentration | measurement | result
O=C(Nc1ccc(Oc2ccc(F)cc2)cc1)N1CCc2ncccc2[C@H]1c1ccc(F)cc1 | cell-free assay | – | competition with immobilised ligand | 1 µM | remaining binding | 88%
CC(C)(O)[C@H]1CC[C@H](Nc2ccc3ncc(-c4cccc(C(F)(F)F)c4)n3n2)CC1 | enzyme activity | inhibitor | – | 1 µM | remaining activity | 87.1%
FC(F)(F)Oc1cccc(-c2cnc3ccc(-c4ccncc4)nn23)c1 | enzyme activity | inhibitor | radiometric | 1 µM | activity vs control | 52%
CCN(CC)CCNC(=O)c1c(C)[nH]c(/C=C2\C(=O)Nc3ccc(F)cc32)c1C | enzyme activity | inhibitor | – | 10 µM | inhibition | 86%
Cc1cc(C)c(-n2ccn3nc(-c4cccnc4)cc23)cc1NC(=O)c1cc(C#N)cc(S(F)(F)(F)(F)F)c1 | cell-free assay | – | competition with immobilised ligand | 0.1 µM | remaining binding | 87.3%
O=C1Nc2ccc(Cl)cc2C1=Cc1cc(Cl)c(O)c(Cl)c1 | cell-free assay | – | – | 0.5 µM | remaining signal | 95.4%
O=C(Nc1cnn(-c2csc(C(=O)NC3COC3)c2)c1)Nc1c(F)cccc1Cl | enzyme activity | inhibitor | – | 5 µM | remaining activity | 107%
CN1CC(Oc2cnc(C#N)cc2-c2ccn3nc(NC(=O)C4CC4)cc3c2)C1 | enzyme activity | inhibitor | – | 1 µM | inhibition | 38%
O=C(Nc1cnn(-c2csc(C(=O)NC3COC3)c2)c1)Nc1ccccc1Cl | enzyme activity | inhibitor | – | 5 µM | remaining activity | 112%
COc1cc(Nc2cnc(C#N)c(O[C@H](C)CN(C)C)n2)ncc1-c1cnn(C)c1 | enzyme activity | inhibitor | radiometric | 1 µM | remaining activity | 17%
Cc1cc(NC(=O)c2cccc3cc(-c4cccc5[nH]nc(N)c45)ccc23)ccc1F | enzyme activity | inhibitor | – | 0.1 µM | activity vs control | 100%
CCCOc1ccc(OC)c(F)c1C(=O)c1ccc(C(=O)N[C@@H]2CNC[C@H]2NC(=O)c2ccc3[nH]ncc3c2)cc1 | enzyme activity | inhibitor | – | 10 µM | remaining activity | 49%
CN(C)C1CCN(CC#Cc2nn(C3CCCC3)c3nc(NCc4ccccc4)ncc23)C1 (stereo not drawn) | enzyme activity | inhibitor | FRET | 10 µM | inhibition | 37%
COc1cc(Cl)c(C(=O)N[C@@H](CN[C@H]2CC[C@@H](N)CC2)Cc2ccc(C#N)cc2)cc1-c1ccc(CN[C@H](C)c2ccc(C)cc2)o1 | enzyme activity | inhibitor | – | 1 µM | remaining activity | 97%
CN(C)CC#Cc1ccc(OCCCc2sc(N3CCc4cccc(C(=O)Nc5nc6ccccc6s5)c4C3)nc2C(=O)O)c(F)c1 | cell-free assay | – | competition with immobilised ligand | 1 µM | remaining binding | 100%
CC(C)(C)c1nc(-c2cccc(NS(=O)(=O)c3c(F)cccc3F)c2F)c(-c2ccnc(N)n2)s1 | enzyme activity | inhibitor | radiometric | 1 µM | remaining activity | 84%
O=C(NC[C@@H]1[C@H]2CN(C(=O)OCc3cc(C(F)(F)F)cc(C(F)(F)F)c3)C[C@@H]12)c1ccc2[nH]nnc2c1 | cell-free assay | – | competition with immobilised ligand | 1 µM | remaining binding | 98%
Nc1ncnc2occ(-c3ccc(NC(=O)Nc4cc(C(F)(F)F)ccc4F)cc3)c12 | cell-free assay | inhibitor | – | 20 µM | remaining signal | 0.85%
c1ccc(N2CCN(Cc3nc4ccccc4[nH]3)CC2)nc1 | binding | – | competition with immobilised ligand | 1 µM | remaining binding | 100%
CCN(CC)c1ccc(C2=NNC(=O)CC2C)cc1[N+](=O)[O-] (stereo not drawn) | enzyme activity | inhibitor | – | 10 µM | remaining activity | 89%
Cc1ccc(Nc2nccc(N(C)c3ccc4c(C)n(C)nc4c3)n2)cc1S(N)(=O)=O | enzyme activity | inhibitor | – | 10 µM | inhibition | 25%
c1ccc(CNc2nc(N3CCOc4ccccc43)nc3c2CCCC3)cc1 | target engagement in cells | inhibitor | chemoproteomics | 20 mM | inhibition | -2.4%
CNC(=O)Nc1ccc2c(c1)CC[C@@]21OC(=O)N(CC(=O)N(Cc2ccc(F)cc2)[C@@H](C)C(F)(F)F)C1=O | cell-free assay | – | competition with immobilised ligand | 1 µM | remaining binding | 71%
CNC(=O)c1cc(Oc2ccc(NC(=O)Nc3ccc(Cl)c(C(F)(F)F)c3)cc2)ccn1 | enzyme activity | inhibitor | – | 10 µM | inhibition | 60%
CCOC(=O)c1cc2cc(-c3cc(C(=O)NCc4ccc(C(=O)O)cc4)nn3C)ccc2[nH]1 | cell-free assay | – | competition with immobilised ligand | 0.1 µM | remaining binding | 85%
CC/C(=N\NC(=O)NCc1cccc(O)c1)c1ccc(O)c(C)c1O | enzyme activity | inhibitor | – | 0.1 µM | inhibition | -0.6%
Cc1ccc(C(=O)NCc2ccsc2)cc1C#Cc1cn(C(C)C)c2ncnc(N)c12 | enzyme activity | inhibitor | – | 1 µM | activity vs control | 86%
CCCOc1ccc([C@@H]2[C@@H](C(=O)O)[C@H](c3ccc4c(c3)OCO4)CN2CC(=O)Nc2c(CC)cccc2CC)cc1 | cell-free assay | – | competition with immobilised ligand | 1 µM | remaining binding | 96%
O=C1NC(=O)c2cc(Nc3ccc(F)cc3)c(Nc3ccc(F)cc3)cc21 | cell-free assay | – | – | 0.5 µM | remaining signal | 88.5%
COc1cc(-c2cc(-c3ccc(N4CCNCC4)cc3)cnc2C)cc(OC)c1OC | enzyme activity | inhibitor | – | 1 µM | inhibition | 1%
